6 molecules from ChEMBL document CHEMBL4000179, “An Orally Active Bradykinin B1 Receptor Antagonist Engineered as a Bifunctional Chimera of Sunflower Trypsin Inhibitor” (J Med Chem, 2017) can be followed below.

The source made the active and inactive calls. The rule behind the calls is not given here. Where a SMILES comes first, the peptide text is derived from it. Bridges are numbered along the chain shown (N, C = ends). Some results are limits rather than exact numbers.

For series [1], the system named is Mus musculus. The experiment in a line: Analgesic activity in ICR mouse assessed as increase in pain response latency at 0.3 to 10 mg/kg administered through oral gavage 30 mins prior to test by hot plate assay relative to control. In kind it is functional. The gist of the method: (§1)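 Mouse hot plate test with hind paw-licking as the nociceptive end point. Peptides were given i.p. or p.o. at several doses, with phosphate-buffered saline as the control. Response latency was compared with each animal's baseline latency and expressed as percent increment in response time.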
Background: In hot-plate and tail-flick tests a longer latency is read as antinociception.

Series [2] is described as follows: Stability in 0.2 M aqueous HCl after 6 hrs by HPLC-MS analysis. In kind it is physicochemical. Conditions: read-out: Stability. The gist of the method: (§2)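 Peptides were boiled at 100 °C, exposed to hydrochloride solution, or incubated with proteases for up to 6 h. Integrity was determined by HPLC and MS.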
In another series the test system is HeLa. The experiment in a line: Cytotoxicity against human HeLa cells up to 40 uM after 24 hrs by PrestoBlue cell viability assay. It is filed as cell-based.
Series [3] is described as follows: Stability of the compound assessed as pepsin (unknown origin)-mediated compound degradation at enzyme to peptide ratio of 1:50 after 6 hrs by HPLC-MS analysis. It is filed as ADME. Conditions: human; for Stability: 6 h. The gist of the method: as §2
Series [4] can be described thus: Stability of the compound assessed as trypsin (unknown origin)-mediated compound degradation at enzyme to peptide ratio of 1:50 after 6 hrs by HPLC-MS analysis. It is filed as ADME. Conditions: human. The gist of the method:
as §2

Series [5] concerns Mus musculus. The experiment in a line: Analgesic activity in ICR mouse assessed as increase in pain response latency at 1 mg/kg,ip measured after 10 mins by hot plate assay relative to control. In kind it is functional. The gist of the method: as §1
Series [6] in a line: Stability in pH 7 phosphate buffer at 0.1 mM at 100 degC after 6 hrs by HPLC-MS analysis. In kind it is physicochemical. Conditions: read-out: Stability. The gist of the method:
as §2

The next series deals with Serum. The experiment in a line: Metabolic stability in human serum after 2 hrs by UPLC method. In kind it is ADME, cell-free. The gist of the method:
(§3)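 Peptides were incubated in human serum for up to 6 h, sampled at time points, and the intact fraction was expressed relative to 0 h. Runs were in triplicate, reported as mean ± SD.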

Series [7] relates to Mus musculus. The experiment in a line: Analgesic activity in ICR mouse assessed as increase in pain response latency at 0.03 to 1 mg/kg,ip measured after 10 mins by hot plate assay relative to control. It is filed as functional, organism-based. The gist of the method: as §1
The target in series [8] is T1, Serine protease 1 (Bos taurus) (UniProt P00760).
T1 sequence (whole entry): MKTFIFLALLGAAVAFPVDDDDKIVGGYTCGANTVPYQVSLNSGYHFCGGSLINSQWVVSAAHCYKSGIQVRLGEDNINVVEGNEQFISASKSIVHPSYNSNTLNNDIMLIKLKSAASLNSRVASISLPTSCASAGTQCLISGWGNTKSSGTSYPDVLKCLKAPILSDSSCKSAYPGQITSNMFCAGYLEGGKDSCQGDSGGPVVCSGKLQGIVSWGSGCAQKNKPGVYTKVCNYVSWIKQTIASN
The experiment in a line: Inhibition of bovine beta-trypsin up to 100 uM using BAPNA as substrate preincubated for 15 mins followed by substrate addition measured over 60 mins by spectrometric method. The gist of the method:
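Trypsin activity was measured at 37°C with the chromogenic substrate BAPNA (N-α-benzoyl-DL-arginine 4-nitroanilide), reading absorbance at 405 nm. […] Runs were in triplicate, reported as mean ± SD.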

A short description of series [9]: Metabolic stability in human serum assessed as parent compound remaining after 6 hrs by UPLC method. It is filed as ADME, cell-free. Conditions: read-out: Stability. The gist of the method: as §3
The next series addresses T2, B1 bradykinin receptor (Homo sapiens, UniProt P46663).
T2 sequence (P46663 whole entry): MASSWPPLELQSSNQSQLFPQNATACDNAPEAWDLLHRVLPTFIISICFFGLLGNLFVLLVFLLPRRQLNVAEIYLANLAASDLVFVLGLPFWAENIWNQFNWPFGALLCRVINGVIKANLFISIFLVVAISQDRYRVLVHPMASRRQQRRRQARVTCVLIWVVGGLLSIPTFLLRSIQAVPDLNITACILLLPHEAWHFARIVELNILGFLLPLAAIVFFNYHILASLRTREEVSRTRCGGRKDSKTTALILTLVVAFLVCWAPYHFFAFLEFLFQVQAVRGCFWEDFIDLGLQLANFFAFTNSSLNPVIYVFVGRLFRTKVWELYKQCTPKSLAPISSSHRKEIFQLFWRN
The experiment in a line: Antagonist activity against bradykinin B1 receptor in human HeLa cells assessed as inhibition of Des-Arg9-BK-induced increase in intracellular Ca2+ level by Fluro-4 direct calcium dye based fluorescence assay. It is filed as functional, cell-based. The gist of the method: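 HeLa cells were pre-loaded with fluo-4 Direct dye and pretreated with peptide at 0 to 10 µM. B1 agonist des-Arg9-BK (100 nM) was then added to raise intracellular Ca2+, read as fluorescence change.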

Series [10] is described as follows: Drug uptake in ICR mouse serum at 10 mg/kg, po after 4 hrs. It is filed as ADME, organism-based. Conditions: read-out: Drug uptake. The gist of the method:
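Peptide was given orally at 10 mg/kg, and its serum concentration was measured 4 h later.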

Series [11] deals with Mus musculus. The experiment in a line: Analgesic activity in ICR mouse assessed as increase in pain response latency at 10 mg/kg administered through oral gavage 30 mins prior to test by hot plate assay relative to control. It is filed as functional. The gist of the method: as §1
A further series concerns the target T3, Serine protease 1 (Bos taurus, UniProt P00760).
T3 sequence (P00760 whole entry): T1 sequence (whole entry)
The experiment in a line: Inhibition of bovine beta-trypsin using BAPNA as substrate preincubated for 15 mins followed by substrate addition measured over 60 mins by Dixon plot analysis.

For `CC(C)C[C@H](NC(=O)[C@@H]1CCCN1C(=O)[C@H](CO)NC(=O)[C@H](Cc1ccccc1)NC(=O)CNC(=O)[C@@H]1CCCN1C(=O)[C@@H]1CCCN1C(=O)[C@H](CCCN=C(N)N)NC(=O)[C@@H](N)CCCCN)C(=O)O`, the Activity in the series with Mus musculus [1] is <10%; with HeLa it was “Non-Toxic”; in the series with Mus musculus [5], 201%. Moreover, in series [2], the remaining at 6 h was > 80%. The metabolised at 6 h in series [3] (pepsin, read-out: Drug degradation) was > 50%. The Stability result in series [4] was “Stable”; with Serum, “Unstable”. In series [6], the remaining at 6 h, 100 µM is > 80%.

Consider `CC[C@H](C)[C@@H]1NC(=O)[C@@H]2CCCN2C(=O)[C@@H]2CCCN2C(=O)[C@H]([C@@H](C)CC)NC(=O)[C@H](CO)NC(=O)[C@H](CCCCN)NC(=O)[C@H]([C@@H](C)O)NC(=O)[C@@H]2CSSC[C@H](NC1=O)C(=O)N[C@@H](Cc1ccccc1)C(=O)N1CCC[C@H]1C(=O)N[C@@H](CC(=O)O)C(=O)NCC(=O)N[C@@H](CCCNC(=N)N)C(=O)N2`, for which the outcome in the series with Mus musculus [1] and with Mus musculus [7] was inactive. Also, the remaining at 6 h in series [2] is > 80%. Besides, in the series on HeLa, the Activity result is given as “Non-Toxic”. Further, the remaining at 6 h, 100 µM in [6] is > 80%. In [8], the inhibition entry was “Active”.

Regarding `CC[C@H](C)[C@@H]1NC(=O)[C@@H]2CCCN2C(=O)[C@@H]2CCCN2C(=O)[C@H]([C@@H](C)CC)NC(=O)[C@H](CO)NC(=O)[C@H](CCCCN)NC(=O)[C@H]([C@@H](C)O)NC(=O)[C@@H](N)CSSC[C@@H](C(=O)N[C@@H](CCCCN)C(=O)N[C@@H](CCCNC(=N)N)C(=O)N2CCC[C@H]2C(=O)N2CCC[C@H]2C(=O)NCC(=O)N[C@@H](Cc2ccccc2)C(=O)N[C@@H](CO)C(=O)N2CCC[C@H]2C(=O)N[C@@H](CC(C)C)C(=O)O)NC1=O` (H-CTKSIPPICKRPPGFSPL-OH; disulfide 1-9), in [2], the remaining at 6 h was > 80%. Moreover, the Activity entry in the series on HeLa is given as “Non-Toxic”. In addition, the Stability entry in series [3] and in series [4] was “Unstable” each time. Besides, the remaining at 6 h, 100 µM in series [6] is > 80%. The inhibition entry in series [8] was “Active”.

Take `CC(C)C[C@@H]1NC(=O)[C@@H]2CCCN2C(=O)[C@H](CO)NC(=O)[C@H](Cc2ccccc2)NC(=O)CNC(=O)[C@@H]2CCCN2C(=O)[C@@H]2CCCN2C(=O)[C@H](CCCNC(=N)N)NC(=O)[C@H](CCCCN)NC(=O)[C@@H](NC(=O)[C@H](CCCNC(=N)N)NC(=O)CN)CSSC[C@@H](C(=O)N[C@@H](Cc2ccccc2)C(=O)N2CCC[C@H]2C(=O)N[C@@H](CC(=O)O)C(=O)O)NC1=O` (H-GRCKRPPGFSPLCFPD-OH; disulfide 3-13): in series [2], the remaining at 6 h is > 80%. For the same molecule, the Activity entry with HeLa is recorded as “Non-Toxic”. Moreover, the Stability result in series [3] and in series [4] was “Unstable” throughout. Besides, in series [6], the remaining at 6 h, 100 µM was > 80%.

Broadly, the IC50 is the midpoint of a concentration-inhibition curve. In the case of `CC(C)C[C@@H]1NC(=O)[C@@H]2CCCN2C(=O)[C@H](CO)NC(=O)[C@H](Cc2ccccc2)NC(=O)CNC(=O)[C@@H]2CCCN2C(=O)[C@@H]2CCCN2C(=O)[C@H](CCCNC(=N)N)NC(=O)[C@H](CCCCN)NC(=O)[C@@H]2CSSC[C@H](NC1=O)C(=O)N[C@@H](Cc1ccccc1)C(=O)N1CCC[C@H]1C(=O)N[C@@H](CC(=O)O)C(=O)NCC(=O)N[C@@H](CCCNC(=N)N)C(=O)N2` (cyclo(CFPDGRCKRPPGFSPL); disulfide 1-7), the remaining at 6 h was > 80% in series [2] and > 90% in series [9]. For the same molecule, in the series with HeLa, the Activity result is reported as “Non-Toxic”. In addition, the Stability result in series [3] is on record as “Stable”; in [4], “Unstable”. On B1 bradykinin receptor, the IC50 worked out at 4.04 µM. In addition, the remaining at 6 h, 100 µM in series [6] was > 80%. Besides, the inhibition result in series [8] was “inactive”.

Usually Ki stands for the equilibrium dissociation constant of an inhibitor or competing ligand from its target. With `CC[C@H](C)[C@@H]1NC(=O)[C@@H]2CCCN2C(=O)[C@@H]2CCCN2C(=O)[C@H]([C@@H](C)CC)NC(=O)[C@H](CO)NC(=O)[C@H](CCCCN)NC(=O)[C@H]([C@@H](C)O)NC(=O)[C@@H]2CSSC[C@H](NC1=O)C(=O)N[C@@H](CCCCN)C(=O)N[C@@H](CCCNC(=N)N)C(=O)N1CCC[C@H]1C(=O)N1CCC[C@H]1C(=O)NCC(=O)N[C@@H](Cc1ccccc1)C(=O)N[C@@H](CO)C(=O)N1CCC[C@H]1C(=O)N[C@@H](CC(C)C)C(=O)N2` (cyclo(CKRPPGFSPLCTKSIPPI); disulfide 1-11), in [10], the concentration at 4 h was 11.5 µM. For the same molecule, the remaining at 6 h in series [2] was > 80%; in series [9] it was > 90%. The Activity result in the series on HeLa is reported as “Non-Toxic”; in the series with Mus musculus [11], 71%; with Mus musculus [5], 125%. Moreover, the Stability result in [3] and in series [4] was “Stable” each time. Further, the IC50 at B1 bradykinin receptor stood at 2 µM. The remaining at 6 h, 100 µM in series [6] is > 80%. The inhibition entry in [8] is “Active”. Also, the Ki on Serine protease 1 is 0.00512 µM.
